According to paper PMC3494447 (British Journal of Cancer, 2012):
Read-outs that look alike come from different tables or passages of the source.

Experiments:
[1] = system: patients with advanced solid tumours; format: in vivo, human; conditions: for Dose-limiting toxicities: first cycle; for MTD of axitinib: continuously
[2] = system: patients with advanced solid tumours; assay: Safety: treatment-related adverse events; format: in vivo, human
Method in brief: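 Adverse events were monitored throughout in every patient given ≥1 dose and graded by CTCAE version 3.0. Physical examinations were done at baseline, on days 1, 8 and 15 of each cycle and 28 days after the last dose.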

[3] = system: patients with advanced solid tumours; assay: Haematologic laboratory abnormalities; format: in vivo, human; conditions: All grades; Total column = both chemotherapy cohorts
[4] = system: advanced solid tumours; assay: Best tumour response by RECIST 1.0; format: in vivo, human
[5] = format: in vivo; conditions: human, plasma, oral; for AUC(0-t): AUC0-24, Mean (%CV); for Cmax / Vd/F / half-life: Mean (%CV); for Vd/F: Vz/F; for half-life: t½
[6] = system: human liver microsomes; conditions: in vitro, ref unpublished data; cited from earlier work
[7] = system: patients with advanced NSCLC; conditions: phase II, single-agent axitinib, ref Schiller et al, 2009; cited from earlier work
[8] = Plasma pharmacokinetics of chemotherapy in absence or presence of axitinib; format: in vivo, human; conditions: for Plasma pharmacokinetic parameters (Cmax, AUC, clearance, volume of distribution) in the absence or presence of axitinib: comparison in words; for clearance: CL; for Vd: Vz; for half-life: t½
[9] = All grades, Total column = both chemotherapy cohorts
[10] = grade >=3, across both treatment arms
[11] = 5 mg b.i.d., axitinib 5 mg b.i.d. + gemcitabine/cisplatin, cycle 1 day 1
[12] = 5 mg b.i.d., axitinib + paclitaxel/carboplatin, cycle 1 day 1, dose-normalised to 5 mg b.i.d.
[13] = 5 mg b.i.d., axitinib alone, steady state, cohorts 1–3 pooled, dose-normalised to 5 mg b.i.d.
[14] = 5 mg, axitinib alone 5 mg b.i.d., steady state, gemcitabine/cisplatin cohort
[15] = carboplatin (+paclitaxel) + axitinib, cycle 1 day 1, PUF, n=12
[16] = carboplatin (+paclitaxel) without axitinib, cycle 2 day 1, PUF, n=12
[17] = human, plasma, intravenous, Mean (%CV), gemcitabine (+cisplatin) + axitinib, cycle 1 day 1, n=17
[18] = human, plasma, intravenous, Mean (%CV), gemcitabine (+cisplatin) without axitinib, cycle 2, n=17
[19] = human, plasma, intravenous, Mean (%CV), paclitaxel (+carboplatin) + axitinib, cycle 1 day 1, n=12
[20] = human, plasma, intravenous, Mean (%CV), paclitaxel (+carboplatin) without axitinib, cycle 2 day 1, n=12

## CNC(=O)c1ccccc1Sc1ccc2c(/C=C/c3ccccn3)n[nH]c2c1 [Axitinib, axitinib]
[1]; axitinib 5 mg b.i.d. with gemcitabine/cisplatin
  Dose-limiting toxicities: fatigue
[1]; cohort 1, axitinib lead-in 1 mg b.i.d., with paclitaxel/carboplatin
  Dose-limiting toxicities: None
[1]; cohort 2, axitinib lead-in 3 mg b.i.d., with paclitaxel/carboplatin
  Dose-limiting toxicities: None
[1]; cohort 3, axitinib 5 mg b.i.d., with paclitaxel/carboplatin
  Dose-limiting toxicities: Febrile neutropenia (n=1)
[1]; cohort 3, axitinib 5 mg b.i.d., with paclitaxel/carboplatin, listed as axitinib
  Dose-limiting toxicities: febrile neutropenia
[1]; with cisplatin 80 mg m^-2 (day 1) and gemcitabine 1250 mg m^-2 (days 1 and 8)
  MTD of axitinib: 5 mg b.i.d.
[1]; with paclitaxel 200 mg m^-2 and carboplatin AUC 6 mg min ml^-1
  MTD of axitinib: 5 mg b.i.d.
[2]; 12 patients with squamous cell NSCLC
  Grade >=3 haemoptysis: No grade⩾3 haemoptysis occurred
[2]; [9]
  Decreased appetite, treatment-related AE: 7 (14.3) n (%)
  Diarrhoea, treatment-related AE: 17 (34.7) n (%)
  Dizziness, treatment-related AE: 5 (10.2) n (%)
  Dysgeusia, treatment-related AE: 6 (12.2) n (%)
  Dysphonia, treatment-related AE: 7 (14.3) n (%)
  Epistaxis, treatment-related AE: 8 (16.3) n (%)
  Fatigue, treatment-related AE: 14 (28.6) n (%)
  Hand–foot syndrome, treatment-related AE: 9 (18.4) n (%)
  Headache, treatment-related AE: 7 (14.3) n (%)
  Hypertension, treatment-related AE: 18 (36.7) n (%)
  Nausea, treatment-related AE: 8 (16.3) n (%)
  Proteinuria, treatment-related AE: 10 (20.4) n (%)
  Rash, treatment-related AE: 7 (14.3) n (%)
[2]; Grade 3/4, all patients
  Anaemia reported as treatment-related AE: 2.0%
  Leukopenia reported as treatment-related AE: 2.0%
[2]; all grades, all 49 patients
  Treatment-related diarrhoea: 34.7%
  Treatment-related fatigue: 28.6%
  Treatment-related hypertension: 36.7%
[2]; all patients
  Grade 5 treatment-related AEs: No cases
  Grade >=3 haemoptysis: No cases
[2]; gemcitabine/cisplatin cohort
  Patients with axitinib dose reduced: 28.6%
  Patients with axitinib dosing interrupted: 66.7%
[2]; [10]
  Treatment-related fatigue: 10.2%
  Treatment-related hypertension: 10.2%
[2]; paclitaxel/carboplatin cohorts
  Patients with axitinib dose reduced: 35.7%
  Patients with axitinib dosing interrupted: 35.7%
[3]
  Anaemia, haematologic laboratory abnormality: 48 (100) n (%)
  Leukopenia, haematologic laboratory abnormality: 46 (95.8) n (%)
  Lymphopenia, haematologic laboratory abnormality: 40 (83.3) n (%)
  Neutropenia, haematologic laboratory abnormality: 46 (95.8) n (%)
  Thrombocytopenia, haematologic laboratory abnormality: 43 (89.6) n (%)
[4]; other tumour types
  Objective responses, number of patients: 5 n
[4]; patients with NSCLC
  Objective responses, number of patients: 5 n
[4]; patients with melanoma
  Objective responses, number of patients: 2 n
[4]; patients with ovarian cancer
  Objective responses, number of patients: 3 n
[5]; [11]
  AUC(0-t): 444 ng·h/mL
  Vd/F: 168 L
  half-life: 2.66 h
[5]; [12]
  AUC(0-t): 535 ng·h/mL
  Vd/F: 133 L
[5]; [13]
  AUC(0-t): 404 ng·h/mL
  Vd/F: 108 L
[5]; 5 mg b.i.d., axitinib 5 mg b.i.d. + gemcitabine/cisplatin, cycle 1 day 1, n=20
  Cmax: 41.7 ng/mL
[5]; 5 mg b.i.d., axitinib + paclitaxel/carboplatin, cycle 1 day 1, cohorts 1–3 pooled, dose-normalised to 5 mg b.i.d., n=12
  Cmax: 46 ng/mL
[5]; 5 mg b.i.d., axitinib alone, steady state, cycle 1 day –1, cohorts 1–3 pooled, dose-normalised to 5 mg b.i.d., n=12
  Cmax: 39 ng/mL
[5]; [14]
  AUC(0-t): 416 ng·h/mL
  Vd/F: 157 L
  half-life: 2.68 h
[5]; 5 mg, axitinib alone 5 mg b.i.d., steady state, gemcitabine/cisplatin cohort, n=20
  Cmax: 41 ng/mL
[5]; axitinib + paclitaxel/carboplatin, cycle 1 day 1
  half-life: 2.7 h
[6]
  Enzymes mediating axitinib metabolism: primarily mediated by CYP3A4 and to a lesser extent by CYP1A2, CYP2C19 and UDP-glucuronosyltransferase 1A1
[7]
  median OS: 14.8 months

## N.N.O=C([O-])C1(C(=O)[O-])CCC1.[Pt+2] [Carboplatin, carboplatin]
[8]; [15]
  CL, Mean (%CV): 13.7 (31) l h^−1
  Vz, Mean (%CV): 44.8 (15) l
  t½, Mean (%CV): 2.44 (29) h
[8]; [16]
  CL, Mean (%CV): 12.6 (32) l h^−1
  Vz, Mean (%CV): 45.2 (18) l
  t½, Mean (%CV): 2.62 (21) h
[8]
  Plasma pharmacokinetic parameters (Cmax, AUC, clearance, volume of distribution) in the absence or presence of axitinib: similar

## Nc1ccn([C@@H]2O[C@H](CO)[C@@H](O)C2(F)F)c(=O)n1 [Gemcitabine, 2′,2′-difluorodeoxycytidine]
[8]
  Plasma pharmacokinetic parameters (Cmax, AUC, clearance, volume of distribution) in the absence or presence of axitinib: similar
[8]; human, plasma, intravenous
  AUC(0-inf): 11700 ng·h/mL
[8]; [17]
  clearance: 3620 mL/min
  Vd: 95.5 L
[8]; [18]
  clearance: 3730 mL/min
  Vd: 91.5 L

## CC(=O)O[C@H]1C(=O)[C@@]2(C)[C@H]([C@H](OC(=O)c3ccccc3)[C@]3(O)C[C@H](OC(=O)[C@H](O)[C@@H](NC(=O)c4ccccc4)c4ccccc4)C(C)=C1C3(C)C)[C@]1(OC(C)=O)CO[C@@H]1C[C@@H]2O [Paclitaxel, paclitaxel]
[8]
  Plasma pharmacokinetic parameters (Cmax, AUC, clearance, volume of distribution) in the absence or presence of axitinib: similar
[8]; [19]
  clearance: 303 mL/min
  Vd: 229 L
  half-life: 8.64 h
[8]; [20]
  clearance: 360 mL/min
  Vd: 285 L
  half-life: 8.36 h
[8]; human, plasma, intravenous, Cmax, Mean (%CV), paclitaxel (+carboplatin) + axitinib, cycle 1 day 1, plasma, n=12
  Cmax: 7180 ng/mL

## O=c1ccn([C@@H]2O[C@H](CO)[C@@H](O)C2(F)F)c(=O)[nH]1 [dFdU, 2′,2′-difluorodeoxyuridine]
[8]
  Plasma pharmacokinetic parameters (Cmax, AUC, clearance, volume of distribution) in the absence or presence of axitinib: similar
